# A selection: hits, their analogues and other compounds. The true share with any hit is near 1.9%.
# Rev-RRE block – disrupts HIV-1 Rev binding to RRE RNA; P05866; Rev peptide-RRE RNA binding, FRET; inhibition, % at 8 µM; 97,000 compounds, 0.79% hits; AID 704;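 active = inhibition above the screen-wide mean plus 3 SD, cut at about 35% in these data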
#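 assay system = Cy5-tagged RRE RNA duplex with fluorescein-tagged Rev peptide | incubation = 5 + 15 min at 25 °C | also added = labelled Rev peptide | measure = % inhibition of FRET ratio versus controls | benchmarks = DMSO wells as 0% and neomycin B wells as 100% inhibition | measured by = FRET fluorescence readout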
# PTPN22 inh 2 – blocks human PTPN22 phosphatase activity. inhibition, % at 2 µM. recombinant LYP catalytic domain, DiFMUP fluorescence. 96,000 compounds, 0.21% hits. Q9Y2R2;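 active = inhibition at 2 µM at or above a set limit, the screen mean plus 3 SD, cut at about 24% in these data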
# Target sequence (Q9Y2R2 whole entry, looked up, the tested form may be a part): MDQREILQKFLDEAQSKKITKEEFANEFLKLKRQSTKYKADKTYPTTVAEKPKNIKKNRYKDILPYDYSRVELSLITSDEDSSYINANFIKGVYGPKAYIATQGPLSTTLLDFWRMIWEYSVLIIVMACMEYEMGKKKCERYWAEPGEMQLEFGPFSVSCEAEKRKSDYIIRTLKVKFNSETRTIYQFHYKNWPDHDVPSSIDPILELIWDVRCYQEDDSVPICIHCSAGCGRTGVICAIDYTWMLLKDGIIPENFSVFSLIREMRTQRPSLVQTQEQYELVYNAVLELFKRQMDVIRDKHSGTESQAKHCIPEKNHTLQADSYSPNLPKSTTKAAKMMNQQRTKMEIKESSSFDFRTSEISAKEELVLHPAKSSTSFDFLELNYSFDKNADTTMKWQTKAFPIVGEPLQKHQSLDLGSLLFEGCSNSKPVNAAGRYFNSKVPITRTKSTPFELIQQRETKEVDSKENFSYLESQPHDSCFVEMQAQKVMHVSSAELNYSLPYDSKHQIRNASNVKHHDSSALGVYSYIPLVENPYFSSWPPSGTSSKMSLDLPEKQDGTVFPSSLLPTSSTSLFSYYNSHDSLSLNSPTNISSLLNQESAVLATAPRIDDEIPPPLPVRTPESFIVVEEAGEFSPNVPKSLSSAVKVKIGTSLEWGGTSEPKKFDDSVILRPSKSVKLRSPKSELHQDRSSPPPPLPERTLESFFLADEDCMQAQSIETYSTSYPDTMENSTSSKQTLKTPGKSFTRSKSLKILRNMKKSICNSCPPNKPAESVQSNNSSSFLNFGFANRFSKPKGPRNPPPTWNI
# EphB4 antag – EphB4-ephrin-B2 interaction antagonism; EphB4 LBD / TNYL-RAW-Alexa532 peptide, fluorescence polarization; 97,000 compounds, 0.15% hits; inhibition, % at 7 µM; P54760;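 active = inhibition above the screen-wide mean inhibition plus 3 SD, cut at about 15% in these data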
# LYP act – LYP (human) phosphatase activation. activation, % at 2 µM. recombinant LYP, DiFMUP fluorescence; 0 = plate median, 100 = signal doubled. Q9Y2R2. 96,000 compounds, 0.11% hits;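 active = activation at 2 µM above a set limit, the mean plus 5 SD, cut at about 37% in these data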
# FAK inh – inhibitors of human focal adhesion kinase; inhibition, %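 (tested at 7 µM)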; 97,000 compounds, 0.84% hits; Q05397; biochemical FAK kinase activity assay
# FAK inh confirm – FAK (human) inhibition confirmed; shares compounds with FAK inh; FAK kinase biochemical inhibition assay; inhibition, % at 7 µM; 750 compounds, 28% hits; AID 794
# Numbers stand for hits; – = inactive; · = no result shown. Rule as the data show it, unless noted: active = inhibition above about 19%; inactive = the rest.
SMILES,Rev-RRE block,PTPN22 inh 2,EphB4 antag,LYP act,FAK inh,FAK inh confirm
O=C1C(Nc2cccc(O)c2)=C(N2CCCCC2)C(=O)c2ccccc21,–,–,–,–,26.8,–
CCC(C)n1c(NC(=O)c2ccccc2)c(C#N)c2nc3ccccc3nc21 (configuration not stated),75.7,–,–,–,24.7,–
Cc1ccc2[nH]c3c(N4CCCCCC4)ncnc3c2c1,–,–,–,–,42.2,–
Clc1ccc(-c2n[nH]c3c2CCC3)cc1Cl,–,–,–,–,27.9,–
Cc1cc(NC(=O)CSc2c3c(nc4ccccc24)CCC3)no1,–,–,–,–,26.8,–
O=C(COc1ccc(S(=O)(=O)N2CCCC2)cc1)NCCC1=CCCCC1,–,–,–,–,23.2,–
O=C1Nc2ccc(NS(=O)(=O)c3cccs3)c3cccc1c23,–,–,–,–,41.5,19.4
Cc1ccc(-n2nnc3c(=O)n(Cc4cccc(C)c4)cnc32)cc1,–,–,–,–,–,·
CSc1nc(NCc2ccco2)c2c3c(sc2n1)CN(C)CC3,–,–,–,–,–,·
Cc1cc(-c2ccccc2)nc(N2CCC(C(=O)NCC3CCCCC3)CC2)n1,–,–,–,–,–,·
Cc1ccc2[nH]c3c(N4CCN(Cc5ccc6c(c5)OCO6)CC4)ncnc3c2c1,–,–,–,–,38.3,–
CCCCn1c(NC(=O)c2ccccc2)c(C#N)c2nc3ccccc3nc21,49.9,–,–,–,41.7,–
O=C(/C=C/c1ccc(O)cc1)c1ccc(NC2=C(N3CCCCC3)C(=O)c3ccccc3C2=O)cc1,–,–,–,–,30.5,–
O=C1Nc2ccc(S(=O)(=O)NCc3ccco3)c3cccc1c23,–,–,–,–,19.4,–
CC(=O)Oc1ccc(-c2csc(Nc3cccnc3)n2)cc1,–,–,–,–,20.1,–
O=C1C(Nc2ccccc2)=C(N2CCCCC2)C(=O)c2ccccc21,–,–,–,–,22.8,–
N#C/C(=C\c1ccc(Oc2ccc(C(F)(F)F)cc2[N+](=O)[O-])cc1)c1nc2ccccc2[nH]1,–,–,–,–,–,·
CCOC(=O)C1=C(C)NC(SCc2cc(=O)[nH][nH]2)=C(C#N)C1c1cccs1 (configuration not stated),–,–,–,–,–,·
CN(c1ccccc1C(=O)NCc1ccco1)S(C)(=O)=O,–,–,–,–,–,·
O=C(NCCN1CCOCC1)c1cnn2c(-c3ccccc3)cc(-c3ccccc3)nc12,–,–,–,–,–,·
Cc1ccc(CNC(N)=S)cc1,–,–,–,–,–,·
COc1ccccc1NC(=O)c1nn(-c2ccc(Cl)cc2)ccc1=O,–,–,–,–,24.9,–
COc1ccc2c3c(cccc13)N(C)N=C2C,–,–,–,–,33.6,–
Cc1nc2c(ccc3nc(NC(=O)c4ccc5c(c4)OCCO5)sc32)s1,–,–,–,–,24.3,–
CN1CCN(CC#CCn2c3ccccc3c3ccccc32)CC1,–,–,–,–,–,·
SMILES,Rev-RRE block,PTPN22 inh 2,EphB4 antag,LYP act,FAK inh,FAK inh confirm
Cc1cc(C(=O)CSc2nnc(Nc3ccccc3)s2)c(C)n1CC1CCCO1 (configuration not stated),–,–,–,–,–,·
CCCCOC(=O)C(C)c1c(C)[nH]c(=S)[nH]c1=O (configuration not stated),–,–,–,–,–,·
O=C(c1ccc(C(=O)N2CCCc3ccccc32)s1)N1CCCc2ccccc21,–,–,–,–,–,·
CCOc1ccccc1N(CC(=O)Nc1ccccc1C(=O)NCc1ccco1)S(C)(=O)=O,–,–,–,–,–,·
N#Cc1c(NC(=O)Cn2cnc3ccccc3c2=O)oc(-c2ccccc2)c1-c1ccccc1,–,–,–,–,–,·
Cc1ccc2[nH]c3c(N4CCN(Cc5ccccc5)CC4)ncnc3c2c1,–,–,–,–,–,·
O=C(N1CCOCC1)N1c2ccccc2Sc2ccccc21,–,–,–,–,40.3,–
CCCc1nc(N2CCOCC2)c2sc(=S)n(-c3ccccc3)c2n1,–,–,–,–,–,·
COc1ccc2c(c1)[nH]c1c(N3CCN(Cc4ccc5c(c4)OCO5)CC3)ncnc12,–,–,–,–,25.4,–
COc1ccc(CCNC(=O)CN(C2CCCCC2)S(C)(=O)=O)cc1OC,–,–,–,–,20.4,–
Nc1nc(OCC(F)(F)F)cc(Oc2ccccc2F)n1,–,–,–,–,–,·
CCOC(=O)c1sc2cccc(F)c2c1N,–,–,–,–,–,·

# Screens deposited in PubChem BioAssay by several laboratories.
